The source made the active and inactive calls. No cut-off for these calls is given here.
System: LNCaP
Assay: Antiproliferative activity against human LNCAP cells after 96 hrs by Cell-Titer glo reagent based luminescence assay
Assay type: functional
Settings: not given
In short: (§1)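 Cell viability read by CellTiter-Glo luminescence; IC50 derived from the viability data.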

IC50 [µM]	Compound
7.7	COc1ccc(Br)cc1S(=O)(=O)Nc1cc2c(cc1O)NC(=O)C(C)(C)O2

Target: CREB-binding protein/Histone acetyltransferase p300 (Homo sapiens) (UniProt Q09472+Q92793)
Assay: Inhibition of human His6-tagged CBP (R1081 to G1197 residues)/EP300 (A1040 to G1161 residues) expressed in Escherichia coli BL21 (DE3) cells by SYPRO Orange-dye based fluorescence thermal shift assay
Settings: not given

Sequence of CREB-binding protein/Histone acetyltransferase p300 (Homo sapiens) (Q09472 whole entry, looked up, the tested form may be a part): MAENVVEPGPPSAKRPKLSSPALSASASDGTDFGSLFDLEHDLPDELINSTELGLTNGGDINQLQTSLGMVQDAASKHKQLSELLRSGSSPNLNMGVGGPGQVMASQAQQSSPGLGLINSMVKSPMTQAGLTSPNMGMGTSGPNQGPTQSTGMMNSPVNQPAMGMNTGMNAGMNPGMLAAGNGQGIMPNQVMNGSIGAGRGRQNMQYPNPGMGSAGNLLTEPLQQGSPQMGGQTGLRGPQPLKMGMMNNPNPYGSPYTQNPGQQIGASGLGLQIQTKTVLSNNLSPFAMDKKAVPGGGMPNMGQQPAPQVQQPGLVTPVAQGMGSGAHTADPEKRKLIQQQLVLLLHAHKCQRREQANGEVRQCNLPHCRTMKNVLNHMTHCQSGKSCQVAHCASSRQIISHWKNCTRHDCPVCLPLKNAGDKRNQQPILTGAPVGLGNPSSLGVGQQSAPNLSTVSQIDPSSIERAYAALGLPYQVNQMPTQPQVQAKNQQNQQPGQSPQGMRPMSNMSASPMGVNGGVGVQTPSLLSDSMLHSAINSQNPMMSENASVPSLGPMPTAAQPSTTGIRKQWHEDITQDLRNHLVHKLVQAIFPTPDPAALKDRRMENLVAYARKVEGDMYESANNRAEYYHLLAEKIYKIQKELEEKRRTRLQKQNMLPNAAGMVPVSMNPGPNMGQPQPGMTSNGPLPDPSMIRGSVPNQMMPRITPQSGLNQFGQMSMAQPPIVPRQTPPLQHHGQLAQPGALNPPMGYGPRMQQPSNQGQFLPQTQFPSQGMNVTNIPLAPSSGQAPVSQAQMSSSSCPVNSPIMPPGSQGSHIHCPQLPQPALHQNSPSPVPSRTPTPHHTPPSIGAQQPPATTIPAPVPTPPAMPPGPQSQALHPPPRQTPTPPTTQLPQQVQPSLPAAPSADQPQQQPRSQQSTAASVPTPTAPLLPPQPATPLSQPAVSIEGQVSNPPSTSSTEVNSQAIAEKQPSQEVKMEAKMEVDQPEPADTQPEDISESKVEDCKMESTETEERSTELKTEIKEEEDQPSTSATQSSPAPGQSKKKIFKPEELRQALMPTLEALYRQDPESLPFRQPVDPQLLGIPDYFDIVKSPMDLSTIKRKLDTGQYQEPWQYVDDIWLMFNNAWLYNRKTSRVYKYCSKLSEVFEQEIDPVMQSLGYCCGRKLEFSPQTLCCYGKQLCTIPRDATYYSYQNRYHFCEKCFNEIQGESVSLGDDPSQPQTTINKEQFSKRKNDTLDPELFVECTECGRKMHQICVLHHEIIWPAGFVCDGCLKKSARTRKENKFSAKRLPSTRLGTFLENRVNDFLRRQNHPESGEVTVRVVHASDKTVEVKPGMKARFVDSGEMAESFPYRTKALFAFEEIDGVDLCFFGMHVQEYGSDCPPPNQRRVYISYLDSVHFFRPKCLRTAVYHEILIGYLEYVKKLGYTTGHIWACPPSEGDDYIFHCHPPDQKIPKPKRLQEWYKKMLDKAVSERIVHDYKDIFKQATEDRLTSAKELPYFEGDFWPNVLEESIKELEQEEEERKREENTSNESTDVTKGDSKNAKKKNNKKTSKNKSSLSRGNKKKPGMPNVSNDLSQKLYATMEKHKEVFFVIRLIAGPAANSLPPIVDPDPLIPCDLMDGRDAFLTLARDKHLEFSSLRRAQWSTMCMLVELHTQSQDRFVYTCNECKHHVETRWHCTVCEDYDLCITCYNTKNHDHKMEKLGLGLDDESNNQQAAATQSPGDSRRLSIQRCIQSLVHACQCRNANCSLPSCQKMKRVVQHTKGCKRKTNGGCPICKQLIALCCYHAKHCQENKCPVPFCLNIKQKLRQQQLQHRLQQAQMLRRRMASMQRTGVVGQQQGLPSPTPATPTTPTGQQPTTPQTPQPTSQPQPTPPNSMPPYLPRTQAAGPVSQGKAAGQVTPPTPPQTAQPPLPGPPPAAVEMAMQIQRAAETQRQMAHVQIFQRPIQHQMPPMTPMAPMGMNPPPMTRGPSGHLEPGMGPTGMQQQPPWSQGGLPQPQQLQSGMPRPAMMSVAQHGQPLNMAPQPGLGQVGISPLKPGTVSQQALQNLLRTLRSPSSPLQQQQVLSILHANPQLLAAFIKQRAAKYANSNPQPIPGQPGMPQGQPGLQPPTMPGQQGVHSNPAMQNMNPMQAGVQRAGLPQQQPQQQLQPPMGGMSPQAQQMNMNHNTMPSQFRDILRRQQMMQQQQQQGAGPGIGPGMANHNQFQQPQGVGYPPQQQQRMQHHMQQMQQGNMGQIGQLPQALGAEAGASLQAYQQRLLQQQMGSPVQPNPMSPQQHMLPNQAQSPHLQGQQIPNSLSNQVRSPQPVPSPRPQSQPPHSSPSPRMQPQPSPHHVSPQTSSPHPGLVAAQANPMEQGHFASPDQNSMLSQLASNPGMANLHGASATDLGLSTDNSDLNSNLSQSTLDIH
Sequence of CREB-binding protein/Histone acetyltransferase p300 (Homo sapiens) (Q92793 whole entry, looked up, the tested form may be a part): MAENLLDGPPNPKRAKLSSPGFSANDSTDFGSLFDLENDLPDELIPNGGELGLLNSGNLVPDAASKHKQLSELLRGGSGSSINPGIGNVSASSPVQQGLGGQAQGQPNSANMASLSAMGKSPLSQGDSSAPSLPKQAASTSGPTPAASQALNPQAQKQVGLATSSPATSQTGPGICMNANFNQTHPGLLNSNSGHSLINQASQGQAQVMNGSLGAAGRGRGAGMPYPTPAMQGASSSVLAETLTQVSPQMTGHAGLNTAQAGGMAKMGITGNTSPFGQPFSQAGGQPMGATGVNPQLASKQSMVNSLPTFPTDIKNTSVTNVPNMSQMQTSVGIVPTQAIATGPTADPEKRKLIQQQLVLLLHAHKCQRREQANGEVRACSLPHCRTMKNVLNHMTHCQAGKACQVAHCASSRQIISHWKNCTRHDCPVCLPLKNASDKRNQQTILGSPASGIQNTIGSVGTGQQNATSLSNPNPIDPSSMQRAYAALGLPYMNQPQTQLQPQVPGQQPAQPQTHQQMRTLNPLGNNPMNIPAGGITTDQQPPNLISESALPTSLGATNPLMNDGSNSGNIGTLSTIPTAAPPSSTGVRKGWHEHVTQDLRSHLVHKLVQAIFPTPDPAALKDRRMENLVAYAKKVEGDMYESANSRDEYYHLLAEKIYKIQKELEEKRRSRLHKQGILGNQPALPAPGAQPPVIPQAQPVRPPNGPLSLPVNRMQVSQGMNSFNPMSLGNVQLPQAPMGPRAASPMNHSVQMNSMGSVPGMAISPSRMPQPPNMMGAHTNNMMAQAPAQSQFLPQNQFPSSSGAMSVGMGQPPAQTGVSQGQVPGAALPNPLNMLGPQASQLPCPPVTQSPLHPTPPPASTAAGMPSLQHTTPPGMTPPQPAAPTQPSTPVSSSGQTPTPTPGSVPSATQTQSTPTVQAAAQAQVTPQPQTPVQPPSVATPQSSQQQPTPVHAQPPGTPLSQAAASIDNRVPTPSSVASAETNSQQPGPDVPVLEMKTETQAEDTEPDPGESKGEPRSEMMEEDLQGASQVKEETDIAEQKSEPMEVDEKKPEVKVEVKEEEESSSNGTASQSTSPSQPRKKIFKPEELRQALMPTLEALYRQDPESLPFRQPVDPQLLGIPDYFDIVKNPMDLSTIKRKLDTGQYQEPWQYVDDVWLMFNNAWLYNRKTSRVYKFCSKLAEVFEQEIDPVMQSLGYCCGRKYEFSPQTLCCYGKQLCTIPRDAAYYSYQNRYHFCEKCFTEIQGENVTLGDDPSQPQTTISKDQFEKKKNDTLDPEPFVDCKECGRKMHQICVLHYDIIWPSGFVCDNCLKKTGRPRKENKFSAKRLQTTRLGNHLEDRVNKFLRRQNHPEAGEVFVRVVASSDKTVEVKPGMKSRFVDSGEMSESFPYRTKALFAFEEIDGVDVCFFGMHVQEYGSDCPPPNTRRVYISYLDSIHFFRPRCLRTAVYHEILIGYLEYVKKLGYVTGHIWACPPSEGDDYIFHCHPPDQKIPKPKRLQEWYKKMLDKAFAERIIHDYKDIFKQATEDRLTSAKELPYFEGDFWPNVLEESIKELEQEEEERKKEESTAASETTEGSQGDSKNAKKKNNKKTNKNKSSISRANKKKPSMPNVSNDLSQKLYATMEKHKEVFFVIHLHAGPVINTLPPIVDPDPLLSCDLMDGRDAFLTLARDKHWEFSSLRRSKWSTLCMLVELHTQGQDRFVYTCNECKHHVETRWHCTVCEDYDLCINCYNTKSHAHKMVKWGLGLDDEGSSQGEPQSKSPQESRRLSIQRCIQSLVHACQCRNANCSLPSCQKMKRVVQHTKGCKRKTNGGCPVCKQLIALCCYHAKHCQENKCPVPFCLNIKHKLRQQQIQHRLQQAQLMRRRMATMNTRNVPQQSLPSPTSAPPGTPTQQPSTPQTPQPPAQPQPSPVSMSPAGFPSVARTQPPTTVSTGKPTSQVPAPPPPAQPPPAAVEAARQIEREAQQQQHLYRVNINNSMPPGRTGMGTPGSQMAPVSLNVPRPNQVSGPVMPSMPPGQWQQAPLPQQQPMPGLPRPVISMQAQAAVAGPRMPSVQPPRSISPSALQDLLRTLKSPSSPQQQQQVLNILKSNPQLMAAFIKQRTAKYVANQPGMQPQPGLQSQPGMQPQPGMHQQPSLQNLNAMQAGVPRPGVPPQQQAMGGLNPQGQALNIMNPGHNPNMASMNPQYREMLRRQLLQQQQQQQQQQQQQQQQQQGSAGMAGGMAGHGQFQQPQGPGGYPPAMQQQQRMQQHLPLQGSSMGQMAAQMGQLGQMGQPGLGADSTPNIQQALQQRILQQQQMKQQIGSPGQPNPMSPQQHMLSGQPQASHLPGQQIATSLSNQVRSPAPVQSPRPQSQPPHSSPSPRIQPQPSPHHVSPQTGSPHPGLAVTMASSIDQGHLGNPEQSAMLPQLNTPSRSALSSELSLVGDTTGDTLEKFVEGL

thermal shift binding activity (active/inactive)	Compound
Active	COc1ccc(Br)cc1S(=O)(=O)Nc1cc2c(cc1O)NC(=O)C(C)(C)O2

System: DU-145
Assay: Antiproliferative activity against human DU145 cells after 96 hrs by Cell-Titer glo reagent based luminescence assay
Assay type: functional
Settings: DU-145, 96 h
In short: as §1

IC50 [µM]	Compound
33.2	COc1ccc(Br)cc1S(=O)(=O)Nc1cc2c(cc1O)NC(=O)C(C)(C)O2

Target: T1, Bromodomain-containing protein 4 (Homo sapiens, UniProt O60885)
Assay: Binding affinity to human His6-tagged BRD4 BD1 (N44 to E168 residues) expressed in Escherichia coli BL21 (DE3) cells by isothermal titration calorimetry method
Settings: not given

Kd [µM]	Compound
0.498	COc1ccc(Br)cc1S(=O)(=O)Nc1cc2c(cc1O)NC(=O)C(C)(C)O2

Target: T1, Bromodomain-containing protein 4
Settings: not given

ΔTm [°C]	Compound
2.9	Cc1ccc(S(=O)(=O)Nc2ccc3c(c2)OC(C)(C)C(=O)N3)cc1
2.6	CC1(C)Oc2cc(NS(=O)(=O)c3ccc(F)cc3)cnc2NC1=O
1.1	Cc1ccc(S(=O)(=O)Nc2cnc3c(c2)OC(C)(C)C(=O)N3)cc1
2.3	CC1(C)Oc2cc(NS(=O)(=O)c3cccs3)cnc2NC1=O
2.7	CC1(C)Oc2cc(NS(=O)(=O)c3ccccc3Br)ccc2NC1=O
4.5	COc1ccc(Cl)cc1S(=O)(=O)Nc1ccc2c(c1)OC(C)(C)C(=O)N2
7.2	COc1ccc(Br)cc1S(=O)(=O)Nc1cc2c(cc1O)NC(=O)C(C)(C)O2

System: LNCaP C4-2B
Assay: Antiproliferative activity against human C4-2B cells after 96 hrs by Cell-Titer glo reagent based luminescence assay
Assay type: functional
Settings: not given
In short: as §1

IC50 [µM]	Compound
7.75	COc1ccc(Br)cc1S(=O)(=O)Nc1cc2c(cc1O)NC(=O)C(C)(C)O2

Target: T1, Bromodomain-containing protein 4
Assay: Inhibition of human His6-tagged BRD4 BD1 (N44 to E168 residues) expressed in Escherichia coli BL21 (DE3) cells using H-SGRGK(Ac)GGK(Ac)GLGK(Ac)GGAK(Ac)RHRK-Biotin-OH as substrate after 2.5 hrs by AlphaScreen assay
Settings: read-out: IC50

IC50 [µM]	Compound
4.63	Cc1ccc(S(=O)(=O)Nc2ccc3c(c2)OC(C)(C)C(=O)N3)cc1
> 50	CC1(C)Oc2cc(NS(=O)(=O)c3ccc(F)cc3)cnc2NC1=O
> 50	Cc1ccc(S(=O)(=O)Nc2cnc3c(c2)OC(C)(C)C(=O)N3)cc1
25.4	CC1(C)Oc2cc(NS(=O)(=O)c3cccs3)cnc2NC1=O
> 50	CC1(C)Oc2cc(NS(=O)(=O)c3ccccc3Br)ccc2NC1=O
2.96	COc1ccc(Cl)cc1S(=O)(=O)Nc1ccc2c(c1)OC(C)(C)C(=O)N2
0.63	COc1ccc(Br)cc1S(=O)(=O)Nc1cc2c(cc1O)NC(=O)C(C)(C)O2

System: CWR22R
Assay: Antiproliferative activity against human 22Rv1 cells after 96 hrs by Cell-Titer glo reagent based luminescence assay
Assay type: functional
Settings: 22Rv1, 96 h
In short: as §1

Compound	IC50 [µM]
COc1ccc(Br)cc1S(=O)(=O)Nc1cc2c(cc1O)NC(=O)C(C)(C)O2	7.59

System: PC-3
Assay: Antiproliferative activity against human PC3 cells after 96 hrs by Cell-Titer glo reagent based luminescence assay
Assay type: functional
Settings: PC-3, 96 h
In short: as §1

IC50 [µM]	Compound
22.9	COc1ccc(Br)cc1S(=O)(=O)Nc1cc2c(cc1O)NC(=O)C(C)(C)O2

From ChEMBL document CHEMBL4251705, “Y08060: A Selective BET Inhibitor for Treatment of Prostate Cancer” (ACS Med Chem Lett, 2018)
